Bioassay records from PubChem BioAssay.
TAAR1 antagonist = antagonists of human TAAR1 | CHO RD-HGA16 TAAR1, Fluo-8 calcium fluorescence, antagonist | hit rate 1.5% among 360,000 | Q96RJ0 | inhibition, % at 3 µM;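 active = inhibition above a per-plate cutoff, the mean inhibition of test compounds on that plate plus 3 SD, cut at about 49% in these data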
Target sequence (Q96RJ0 whole entry, looked up): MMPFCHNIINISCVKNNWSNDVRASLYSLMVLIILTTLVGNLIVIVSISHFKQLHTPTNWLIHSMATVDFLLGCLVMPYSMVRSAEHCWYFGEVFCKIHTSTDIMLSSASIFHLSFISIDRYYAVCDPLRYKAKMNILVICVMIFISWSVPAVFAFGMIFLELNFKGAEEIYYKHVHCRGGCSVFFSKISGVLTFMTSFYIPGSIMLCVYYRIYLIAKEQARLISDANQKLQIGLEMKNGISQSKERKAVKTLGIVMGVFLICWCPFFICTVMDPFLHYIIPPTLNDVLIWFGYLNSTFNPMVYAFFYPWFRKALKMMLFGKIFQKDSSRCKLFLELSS
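Test system: CHO RD-HGA16 cells bearing hTAAR1 | Reagent: β-PEA, EC80 | Compound dosing: 3 µM, single point | Schedule: Dye loading 75 min at 37 °C, then 30 min room temperature | Signal: Calcium fluorescence with Fluo-8 | Evaluation: Percent inhibition of PEA-evoked calcium signal, max/basal emission ratio | Control set: DMSO-only wells and EC80 β-PEA-stimulated wells | Repeats: Singlicate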
OX1R antag-1 = blocks the human orexin 1 receptor; inhibition, % at 5 µM; O43613; CHO/OX1R cells, Fluo-8 calcium fluorescence, orexin A; hit rate 0.43% among 330,000;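 active = inhibition above its plate's threshold, mean inhibition of all tested compounds on the plate plus 3 SD, cut at about 37% in these data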
OX1R antag-2 = blocks the human orexin 1 receptor. O43613. OX1R-expressing cells, FRET antagonist read-out. inhibition, % at 6.6 µM. hit rate 1.8% among 330,000; in the data active = inhibition mostly above about 38%, no sharp cut-off; inactive = mostly below about 40%
GPR7 antag = human neuropeptides B/W receptor 1 antagonism. P48145. GPR7-expressing cells, fluorescence antagonist assay. inhibition, % at 4.4 µM. hit rate 1.1% among 290,000; in the data active = inhibition above about 16%, passing the limit was not always enough;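 also: cells stimulated with the agonist NPW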
Target sequence (P48145 whole entry, looked up): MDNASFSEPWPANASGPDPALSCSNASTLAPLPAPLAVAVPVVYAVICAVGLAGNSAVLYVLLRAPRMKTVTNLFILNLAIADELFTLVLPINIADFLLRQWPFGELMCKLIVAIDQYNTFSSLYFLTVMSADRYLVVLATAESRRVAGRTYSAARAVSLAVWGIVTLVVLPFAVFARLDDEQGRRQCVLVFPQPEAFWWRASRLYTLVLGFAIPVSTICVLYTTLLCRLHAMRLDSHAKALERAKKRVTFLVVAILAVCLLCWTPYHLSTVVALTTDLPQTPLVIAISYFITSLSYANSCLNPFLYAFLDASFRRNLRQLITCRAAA
CHO parental Ca = counter-screen for OX1R antagonists: effect in parental CHO cells | parental CHO-K1, ATP-induced calcium, Fluo-8 fluorescence | inhibition, % at 5.6 µM | hit rate 0.63% among 330,000 | AID 463079;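 active = inhibition above that plate's mean sample inhibition plus 3 SD, cut at about 26% in these data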
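material = parental CHO cells | also added = ATP as calcium-mobilizing challenge | dosing = single point at 5.6 µM | detection = intracellular calcium via Fluo-8 no-wash fluorescent dye | read-out = % inhibition | benchmarks = low control ATP plus DMSO, high control DMSO only | repeats = one well per compound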
TAAR1 agonist = human TAAR1 agonism; CHO RD-HGA16 TAAR1, Fluo-8 calcium fluorescence; vehicle wells 0%, saturating PEA agonist 100%; activation, % at 3 µM; hit rate 0.99% among 360,000; AID 624467;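 active = activation above the mean activation of all test compounds in the run plus 3 SD, cut at about 38% in these data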
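System: CHO-derived RD-HGA16 cells with stable Gα16 and human TAAR1. Times: 17-24 h plating, Fluo-8 75 min 37 °C, 30 min RT. Measured by: calcium-sensitive Fluo-8 signal, excitation 470-495, emission 515-575 nm. Read-out basis: % activation relative to PEA EC100 response. Control set: DMSO and PEA EC100. Repeats: no replicates (n 1).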
nonsel antag count = nonselective antagonist in TAAR1 antagonist counter-screen | shares compounds with TAAR1 antagonist | counterscreen cell line, calcium fluorescence, antagonist mode | inhibition, % at 3 µM | hit rate 77% among 2,400 | AID 651780; in the data active = inhibition above about 22%;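 also: CHO-Ga16 host cells stimulated with ATP at an EC80 level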
TAAR1 ant conf = human TAAR1 antagonism, confirmed. shares compounds with TAAR1 antagonist. TAAR1-expressing cells, fluorescence antagonist read-out. inhibition, % at 3 µM. hit rate 40% among 2,400. AID 651785; in the data active = inhibition above about 49%;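 also: CHO-Ga16 host cells challenged with agonist PEA near its EC80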
Ga16 ag counter = nonselective Ga16 agonist in TAAR1 antagonist counter-screen; hit rate 18% among 2,400; activation, % at 3 µM; Ga16-expressing cells, calcium fluorescence, agonist counterscreen; shares compounds with TAAR1 antagonist; in the data active = activation above about 12%
TAAR1 ag count = counter-screen for human TAAR1 antagonists: TAAR1 agonists; hTAAR1 cell line, fluorescence activation, agonist mode; activation, % at 3 µM; AID 651955; hit rate 2% among 2,400; shares compounds with TAAR1 antagonist; in the data active = activation above about 37%;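 also: CHO cells stably expressing TAAR1 with calcium dye readout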
Numbers stand for hits; – = inactive; · = no result given. Hits are enriched below; roughly 4.6% of the tested compounds scored in any of these assays.

SMILES	TAAR1 antagonist	OX1R antag-1	OX1R antag-2	GPR7 antag	CHO parental Ca	TAAR1 agonist	nonsel antag count	TAAR1 ant conf	Ga16 ag counter	TAAR1 ag count
Cc1cccc(N2CCN(C(=O)c3ccc(Cl)c(NC4=NC5CS(=O)(=O)CC5S4)c3)CC2C)c1 (stereo not drawn)	56	–	–	–	–	–	26	–	–	–
CN1CCCCC(NC(=O)c2c(F)cccc2F)C1=O (stereo not drawn)	–	·	·	·	·	–	·	·	·	·
CC(C)C(NC(=O)CN1C(=O)c2ccccc2C1=O)c1ccccc1 (stereo not drawn)	–	·	·	–	·	–	·	·	·	·
COc1ccc(-c2cc(-c3c(O)c(OC)c4occc4c3OC)[nH]n2)cc1	–	–	–	–	–	–	·	·	·	·
Cc1noc(C)c1CSCC(=O)NCCN1C(=O)S/C(=C\c2ccccc2F)C1=O	56.1	–	–	·	–	–	35.2	53.6	13.0	–
COC(=O)[C@@]1(Sc2ccc(C)cc2)CC(=O)N(c2ccccc2)[C@@H]1c1ccccc1	95	·	·	·	·	–	39	78	–	–
O=C(Cc1cccs1)Nc1nc(-c2ccc(F)c(F)c2)cs1	72	–	–	–	–	–	39	55	–	–
Cc1ccc2nc(CN(C)C(=O)[C@H]3O[C@@H](n4cnc(C(N)=O)n4)[C@H](O)[C@@H]3O)[nH]c2c1	–	·	·	·	·	–	·	·	·	·
COc1cc(NC(=O)C2(C)CCCN(C(C)C)C2)cc(OC)c1OC (stereo not drawn)	–	·	·	·	·	–	·	·	·	·
COc1ccc(-c2csc(NC(=O)C3COc4ccccc4O3)n2)cc1OC (stereo not drawn)	62	–	–	–	–	–	29	–	–	–
COc1ccc(S(=O)(=O)Cc2ccc(C(=O)N3CCN(c4ccc(Cl)cc4)CC3)o2)cc1	72	–	–	–	41	–	33	–	–	–
CC(C)Oc1ccc(F)cc1-c1cc(C(=O)NCc2ccc(F)cc2)[nH]n1	–	·	·	·	·	–	·	·	·	·
Cc1cc([N+](=O)[O-])cc2c1-c1ncccc1C2=Nc1ccccc1	–	–	–	–	–	–	·	·	·	·
COCc1ccc(CN2CCC(n3nccc3NC(=O)c3ccc4c(c3)OCO4)CC2)o1	–	·	·	·	·	–	·	·	·	·
CC(C)(C)OC(=O)N1CCCN(C(c2ccnc3ccccc23)c2nnnn2-c2ccc3c(c2)OCCO3)CC1 (stereo not drawn)	–	·	·	·	·	–	·	·	·	·
CSc1cccc(NC(=O)N2CCc3ccc(NC(=O)c4ccccn4)cc3C2)c1	62	–	–	–	–	–	40	–	–	–
Cc1ccc(-c2nc(CSCC(=O)N3CCCC3)c(C)o2)cc1	–	–	–	–	–	–	·	·	·	·
COc1ccc(-c2cn(Cc3ccc4ccccc4c3)nn2)cc1	106	–	–	–	–	–	46	81	–	–
O=C(CNC(=O)c1nc[nH]c1C(=O)NCC(=O)OCc1ccccc1)OCc1ccccc1	69	–	–	–	–	–	37	56	–	–
CNC[C@@H]1Oc2ccc(NS(=O)(=O)c3ccc(Cl)cc3)cc2C(=O)N([C@H](C)CO)C[C@@H]1C	–	–	–	·	–	–	·	·	·	·
COc1ccc(OCC(=O)NNC(=O)C2CCN(c3ncnc4sc(C)c(C)c34)CC2)cc1	–	–	–	·	–	–	·	·	·	·
O=C(Nc1ccc(F)cc1)C(c1cccc(F)c1)N1CCN(Cc2c(F)cccc2Cl)CC1 (stereo not drawn)	–	·	·	·	·	–	·	·	·	·
O=C(CN(Cc1cccs1)S(=O)(=O)c1ccc(S(=O)(=O)NC2CCCCC2)cc1)Nc1ccccc1	–	–	–	–	–	–	·	·	·	·
COc1ccc(-c2csc(NC(=O)c3cccc(N4C(=O)CCC4=O)c3)n2)cc1OC	65	–	–	·	–	–	–	–	–	–
O=C(c1cccc(Cl)c1)N1CCN(CCCc2ccccc2)CC1	–	–	–	–	–	–	·	·	·	·
SMILES	TAAR1 antagonist	OX1R antag-1	OX1R antag-2	GPR7 antag	CHO parental Ca	TAAR1 agonist	nonsel antag count	TAAR1 ant conf	Ga16 ag counter	TAAR1 ag count
O=C(CCS(=O)(=O)c1cccc2nsnc12)N1CCN(Cc2ccc3c(c2)OCO3)CC1	–	–	–	–	–	–	·	·	·	·
CC(C)Oc1ccccc1/C=N/NC(=O)C1CC1	104	–	–	·	–	–	–	–	–	–
Cc1ccc(NC(=O)CN(C)C(=O)c2cc(-c3cccs3)nn2-c2ccccc2)cc1	55	–	–	·	–	–	22	–	–	–
Cc1cccc(NC(=O)C2CCN(S(=O)(=O)c3c(C)c(C)cc(C)c3C)CC2)n1	78	–	–	·	–	–	24	50	–	–
CCCCc1nnn2c1C1c3cc(Br)ccc3CCN1C(=O)C2 (stereo not drawn)	–	·	·	·	·	–	·	·	·	·
CCC1CN(C(=O)N2CCC(C(=O)NCc3ccco3)CC2)c2cc(C)ccc2O1 (stereo not drawn)	50	–	–	–	–	–	28	49	–	–
COc1ccc(-c2ccc3c(n2)CCCN3S(=O)(=O)c2ccccc2)cc1	78	·	·	·	·	–	38	52	–	–
COc1ccccc1NC(=O)Nc1nc(CC(=O)Nc2cc(F)ccc2F)cs1	60	–	–	·	–	–	34	56	–	–
Cc1cccc(C)c1NC(=O)CSc1ncnc2[nH]ncc12	–	–	–	·	–	–	·	·	·	·
COc1ccc(CCC(=O)NCCS(=O)(=O)N2CCN(c3ccccc3OC)CC2)cc1	59.0	–	–	–	–	–	34.0	52.1	13.9	–
COc1ccc(-n2cc(-c3ccccc3)c3c(N4CCOCC4)ncnc32)cc1	69	–	–	–	–	–	24	–	–	–
CCOc1ccccc1N(CC(=O)Nc1cccc(OC)c1)S(=O)(=O)c1ccccc1	52	–	–	–	–	–	–	–	–	–
O=C(COC(=O)[C@@H]1CC(O)CN1S(=O)(=O)c1ccccc1[N+](=O)[O-])Nc1ccc2ccccc2c1 (stereo partly drawn)	68	–	–	–	–	–	41	50	16	–
COc1ccc(-c2ccc(C(=O)NCC3CCOCC3)c3occc23)c(C)c1	59	·	·	·	·	–	32	58	–	–
CCc1ccc(OCCNC(=O)c2ccccc2SCc2ccccc2)cc1	61	–	–	–	–	–	25	–	–	–
Nc1[nH]c(C(=O)c2ccccc2)c(-c2ccncc2)c1C(=O)NC1CC1	–	·	·	·	·	–	·	·	·	·
